Compound activity: PubChem, Sanford-Burnham Center for Chemical Genomics
Shown are actives, neighbours in structure and some others; about 0.79% of the full set was active somewhere.
mIAP block: mouse IAP inhibition | inhibition, % at 10 µM | AID 2806 | purified mouse IAP, CDP-Star luminescence, 30 min | hit rate 0.2% among 330,000;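 active means inhibition of at least 40% at 10 µM in the primary screen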;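 further: plate controls were DMSO with enzyme for no effect and no enzyme wells for full effect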
mIAP activ: mouse IAP activation | hit rate 0.24% among 330,000 | muIAP, CDP-Star luminescence, 30 min; hits give high values; 1 = vehicle-only enzyme signal, 0 = enzyme-free wells | activation factor at 10 µM;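 active means activation factor of at least 2 at 20 µM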
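Assay system: mouse IAP enzyme; Reagent: CDP-Star chemiluminescent phosphatase substrate; Compound: DMSO-dissolved test compounds; Incubation: 30 min, room temperature; Technique: luminescence from enzymatic CDP-Star hydrolysis; Controls: DMSO-only wells and no-enzyme negative control.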
bIAP activator: increases bovine intestinal alkaline phosphatase activity; activation factor at 20 µM; hit rate 0.17% among 200,000; purified bovine IAP, CDP-star luminescence, 30 min; hits give high values; fold of DMSO-control signal, blank-subtracted;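 active means activation factor of 2 or more at 20 µM, a signal rise over negative controls twice the positive control's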
hIAP inh: blocks human intestinal alkaline phosphatase; inhibition, % at 10 µM; AID 2544; hit rate 0.12% among 330,000; P09923; purified IAP, CDP-Star luminescence, 30 min;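 active means inhibition reaching a set limit with compound at 10 µM in the primary screen, cut at about 35% in these data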;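 further: plate controls were DMSO wells with enzyme for no effect and no-enzyme buffer wells for full effect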
Target sequence (P09923 whole entry, looked up): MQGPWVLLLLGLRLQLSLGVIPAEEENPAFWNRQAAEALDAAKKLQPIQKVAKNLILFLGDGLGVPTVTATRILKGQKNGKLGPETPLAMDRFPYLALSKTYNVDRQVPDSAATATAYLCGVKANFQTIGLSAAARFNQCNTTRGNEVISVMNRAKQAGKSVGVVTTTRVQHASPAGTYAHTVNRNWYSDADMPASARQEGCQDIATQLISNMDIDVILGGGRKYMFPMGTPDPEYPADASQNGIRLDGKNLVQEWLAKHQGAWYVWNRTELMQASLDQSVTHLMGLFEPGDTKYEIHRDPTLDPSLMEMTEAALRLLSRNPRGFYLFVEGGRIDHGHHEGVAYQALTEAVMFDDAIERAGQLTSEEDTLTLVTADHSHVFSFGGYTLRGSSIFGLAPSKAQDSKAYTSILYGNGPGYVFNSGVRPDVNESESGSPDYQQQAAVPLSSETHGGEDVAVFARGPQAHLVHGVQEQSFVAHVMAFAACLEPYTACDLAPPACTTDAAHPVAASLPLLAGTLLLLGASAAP
bIAP inh: intestinal alkaline phosphatase (bovine) inhibition; inhibition, % at 20 µM; purified bovine IAP, CDP-star luminescence, 30 min; 190,000 tested, under 10 active;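 active means over 50% inhibition of intestinal alkaline phosphatase at 20 µM in the single-dose screen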
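Incubation: 30 min reaction at room temperature / Material: purified bovine intestinal alkaline phosphatase (IAP) enzyme / Input: enzyme at 1/65,000,000 dilution / Dosing: 20 µM single dose / Signal: CDP-star luminescence signal / Reagent: CDP-star chemiluminescent phosphatase substrate, 30 µM final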
hIAP activ: increases human intestinal alkaline phosphatase activity; P09923; activation factor at 10 µM; purified human IAP, CDP-Star luminescence, 30 min; hits give high values; 1 = vehicle-only enzyme, 0 = enzyme-free background; hit rate 0.16% among 330,000;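 active means activation factor of the enzyme at least 2-fold when tested at 20 µM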
hIAP act confirm: human IAP activation confirmation; shares compounds with hIAP activ; purified IAP, CDP-Star luminescence, 30 min; hits give low values; activation (%Activity, negative = activation), % at 8.3 µM; hit rate 10% among 880;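 active means at least twofold enzyme activation in any of six single-dose repeats, which the averaged readout prints as negative percent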
* hit, by the source's call.

How did Cc1ccc(NC(=O)c2[nH]cnc2C(=O)NN)cc1 do in these assays?
mIAP block: 2.5; mIAP activ: 0.975; bIAP activator: 1.3; hIAP inh: -111.2; bIAP inh: -26.2; hIAP activ: 2.11*; hIAP act confirm: 2.0

Results for CC[n+]1c(/C=C/c2c[nH]c3ccccc23)ccc2cc(C)ccc21 ?
mIAP block: 31.0; mIAP activ: 0.69; bIAP activator: 0.7; hIAP inh: 36.4*; bIAP inh: 29.9; hIAP activ: 0.636; hIAP act confirm: -85.7*

What do the screens show for `O=C(CSc1nc2c(c(=O)n1-c1ccc(F)cc1)SCC2)N1CCCC1`?
mIAP block: -13.5; mIAP activ: 1.14; bIAP activator: 1; hIAP inh: -106.5; bIAP inh: -3.1; hIAP activ: 2.06*; hIAP act confirm: 8.3

Results for CN(CC(=O)Nc1ccc(SC(F)F)cc1)C1CCCCC1 ?
mIAP block: -20.1; mIAP activ: 1.2; bIAP activator: 0.8; hIAP inh: -3.2; bIAP inh: 17.2; hIAP activ: 1.03

Results for C[C@@H](NC(=O)c1[nH]cnc1C(=O)Nc1nccs1)c1ccccc1 ?
mIAP block: 2.6; mIAP activ: 0.974; hIAP inh: -123.9; hIAP activ: 2.24*; hIAP act confirm: 11.7

Results for COc1ccc(C(=O)NNC(=S)NC(=O)/C=C/c2cccs2)cc1 ?
mIAP block: 20.9; mIAP activ: 0.791; bIAP activator: 1.1; hIAP inh: -25.3; bIAP inh: -9.2; hIAP activ: 1.25

What do the screens show for `COc1cc(NC(C)CCCN)c2ncccc2c1` (stereo unspecified)?
mIAP block: 0.9; mIAP activ: 0.991; hIAP inh: 51.7*; hIAP activ: 0.483; hIAP act confirm: -48.5

Results for O=C(NCCCN1CCOCC1)c1ccc(NS(=O)(=O)c2ccccc2)cc1 ?
mIAP block: -5.0; mIAP activ: 1.05; hIAP inh: -25.3; hIAP activ: 1.25

How did CCn1c(=O)c(C(=O)NNC(=O)c2ccc(Cl)cc2Cl)c(O)c2ccccc21 do in these assays?
mIAP block: 16.1; mIAP activ: 0.839; hIAP inh: -48.9; hIAP activ: 1.49

What do the screens show for `CN(N=Nc1ccc([N+](=O)[O-])cc1)c1ccccc1`?
mIAP block: 19.4; mIAP activ: 0.806; bIAP activator: 0.9; hIAP inh: 15.2; bIAP inh: 6.1; hIAP activ: 0.848

Results for COC(=O)c1[nH]c2ccccc2c1NC(=O)CNC1CCCCC1 ?
mIAP block: 3.8; mIAP activ: 0.962; bIAP activator: 1; hIAP inh: 53.0*; bIAP inh: 3.9; hIAP activ: 0.47; hIAP act confirm: -31.7

What do the screens show for `CC1=NN(Cc2ccccc2)C(=O)/C1=C\c1ccc(N(C)C)cc1`?
mIAP block: 23.0; mIAP activ: 0.77; bIAP activator: 0.6; hIAP inh: 36.6*; bIAP inh: 39.0; hIAP activ: 0.634; hIAP act confirm: 65.6

How did S=c1[nH]nc(-c2ccco2)n1-c1ccccc1Cl do in these assays?
mIAP block: -16.2; mIAP activ: 1.16; bIAP activator: 1; hIAP inh: 7.8; bIAP inh: 2.8; hIAP activ: 0.922

How did CCCCCCc1nc(C(N)=O)c2[nH]c(=O)n(-c3ccc(OCC)cc3)c2n1 do in these assays?
mIAP block: -3.1; mIAP activ: 1.03; hIAP inh: -131.3; hIAP activ: 2.31*; hIAP act confirm: 1.7

How did Clc1ccc(-c2nc(-c3ccccn3)no2)cc1Cl do in these assays?
mIAP block: 2.6; mIAP activ: 0.974; bIAP activator: 0.9; hIAP inh: -110.4; bIAP inh: 10.3; hIAP activ: 2.1*; hIAP act confirm: 3.3

Results for CCOCCCNC(=O)CCC(=O)NNc1nc2ccccc2c2nc(C)nn12 ?
mIAP block: -0.6; mIAP activ: 1.01; bIAP activator: 1.3; hIAP inh: -206.8; bIAP inh: -34.2; hIAP activ: 3.07*; hIAP act confirm: 4.3

How did COc1ccc(/C(O)=C/C(=O)C(=O)NNC(=O)c2ccccc2)cc1 do in these assays?
mIAP block: 10.7; mIAP activ: 0.893; hIAP inh: -117.3; hIAP activ: 2.17*; hIAP act confirm: -2.6

Results for Cc1ccc(NC(=S)N2CCN(C(=O)C3CCCO3)CC2)cc1 (stereo unspecified) ?
mIAP block: -2.0; mIAP activ: 1.02; bIAP activator: 1; hIAP inh: 0.7; bIAP inh: 4.6; hIAP activ: 0.993

Results for COc1ccc(-n2nc3ccc(NS(C)(=O)=O)cc3n2)cc1Cl ?
mIAP block: -9.3; mIAP activ: 1.09; bIAP activator: 0.9; hIAP inh: 37.5*; bIAP inh: 5.5; hIAP activ: 0.625; hIAP act confirm: 1.0

What do the screens show for `Cc1cc(-c2csc(NC(=O)c3ccc(=O)[nH]c3)n2)c(C)n1Cc1ccccc1`?
mIAP block: 38.2; mIAP activ: 0.618; bIAP activator: 1.1; hIAP inh: 3.2; bIAP inh: -8.3; hIAP activ: 0.968

Results for Cc1cccc(-n2ncc3c(NCc4ccco4)ncnc32)c1 ?
mIAP block: -11.5; mIAP activ: 1.11; bIAP activator: 0.9; hIAP inh: -1.9; bIAP inh: 8.5; hIAP activ: 1.02

What do the screens show for `O=C(Nc1nccs1)c1nc[nH]c1C(=O)N1CCc2ccccc2C1`?
mIAP block: 5.5; mIAP activ: 0.945; hIAP inh: -109.1; hIAP activ: 2.09*; hIAP act confirm: -48.5

What do the screens show for `COc1ccc(-c2nn(C)c(=O)[nH]2)cc1`?
mIAP block: 2.4; mIAP activ: 0.976; hIAP inh: 6.2; hIAP activ: 0.938

How did COc1ccccc1/C=C1\S/C(=N/NC(=O)c2cccc(Br)c2)NC1=O do in these assays?
mIAP block: -0.7; mIAP activ: 1.01; bIAP activator: 1.1; hIAP inh: -145.1; bIAP inh: -5.2; hIAP activ: 2.45*; hIAP act confirm: 1.5

What do the screens show for `CCOC(=O)C1(C)C=C(Nc2ccc(NC(C)=O)cc2)C(=O)N1c1ccc(NC(C)=O)cc1` (stereo unspecified)?
mIAP block: -11.1; mIAP activ: 1.11; hIAP inh: -4.6; hIAP activ: 1.05

Results for CCOC(=O)C1=C(COC(=O)CSc2ccc(C)cc2)NC(=O)NC1C (stereo unspecified) ?
mIAP block: 4.1; mIAP activ: 0.959; hIAP inh: 3.4; hIAP activ: 0.966

What do the screens show for `CCc1cc(=O)oc2cc(C)cc(OCC(=O)N3CCC(C(=O)NC(C)C)(c4ccccc4)CC3)c12`?
mIAP block: -5.0; mIAP activ: 1.05; hIAP inh: -5.1; hIAP activ: 1.05

Results for Cc1ccsc1/C=N/NC(=O)c1ccc2ccccc2c1 ?
mIAP block: 9.5; mIAP activ: 0.905; hIAP inh: -1.7; hIAP activ: 1.02
